# Source: PubChem
# Rad51 HR inh: human RAD51 strand exchange inhibitors, primary screen, biochemical, fluorescence; inhibition, % at 10 µM; hRad51 DNA strand exchange, fluorescence dequenching; 0.085% of 200,000 active; DNA repair protein RAD51 homolog 1 (Homo sapiens), Q06609;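 active = inhibition above 40% at the single screening dose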
# Target sequence (Q06609 whole entry, looked up): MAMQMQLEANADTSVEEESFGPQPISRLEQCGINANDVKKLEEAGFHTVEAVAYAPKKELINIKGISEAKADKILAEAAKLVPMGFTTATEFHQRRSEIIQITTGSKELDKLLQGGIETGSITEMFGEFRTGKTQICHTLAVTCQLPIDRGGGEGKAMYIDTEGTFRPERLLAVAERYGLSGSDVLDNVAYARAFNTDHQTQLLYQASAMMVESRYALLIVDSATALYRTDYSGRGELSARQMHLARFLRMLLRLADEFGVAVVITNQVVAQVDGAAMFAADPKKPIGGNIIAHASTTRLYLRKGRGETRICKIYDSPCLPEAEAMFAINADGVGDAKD
#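 System: human Rad51 nucleoprotein filaments preassembled on unlabelled ssDNA. Reagent: labelled 47-mer dsDNA for strand exchange. Schedule: 30-min compound preincubation and 15-min exchange, both room temperature. Measured by: FRET fluorescence dequenching, excitation 485 nm, emission 520 nm. Read-out: Fluorescence-based percent inhibition, control- and blank-normalised. Benchmarks: plate controls and plate blanks.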
# Calb biofilm kill: clotrimazole potentiators killing C. albicans biofilm, primary screen, 4-compound mixtures; AID 1242, 2008; inhibition, % at 7.6 µM; 0.02% of 120,000 active; C. albicans biofilm persisters + clotrimazole, fluorescence viability; primary screen in compound mixtures of four per well;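 also: compounds exposed to preformed 24 h biofilms for 48 h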
#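 Probe or stimulus – Clotrimazole 50 µg/mL co-treatment · System – C. albicans biofilms · Schedule – 24 h biofilm formation, then 48 h compound exposure, 37 °C · Evaluation – percent inhibition of biofilm viability · Technique – 2-h Alamar Blue fluorescence, 535/590 nm excitation/emission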
# S1P3 antag: S1P3 receptor antagonists, primary screen, cell-based; Sphingosine 1-phosphate receptor 3 (Homo sapiens), Q99500; CHO S1P3 NFAT-BLA reporter, FRET fluorescence, antagonist mode; inhibition, % at 4.98 µM; 0.27% of 170,000 active; AID 485, 2006;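 active = inhibition above the plate cutoff, the mean inhibition of test wells on that plate plus 3 SD, cut at about 28% in these data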;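 also: cells challenged with S1P at its EC80 of 0.8 µM; blue over green emission ratio from cleaved BLA substrate after 4 h stimulation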
# Numbers stand for hits; 0 = inactive; - = not tested or not shown. Rows were chosen to be rich in hits. Some 0.31% of all compounds tested hit in one or more screens of this group.
SMILES,Rad51 HR inh,Calb biofilm kill,S1P3 antag
COc1ccc2[nH]c(C)cc(=O)c2c1,0,0,-
COc1ccc2c(CC(=O)Nc3ccc(OC)c(NS(=O)(=O)c4ccc(F)cc4)c3)coc2c1,0,-,81
COC(=O)c1ccccc1NC(=O)C(C)c1ccc([N+](=O)[O-])cc1 (stereo unspecified),42,0,0
CCC(C)[C@H](NC(=O)Nc1ccc(C)cc1C)C(=O)O (stereo partly specified),-,0,0
CCn1c(C2CCN(S(=O)(=O)c3ccc(OC)cc3)CC2)n[nH]c1=S,0,0,0
CC(=O)Nc1cccc(-c2nc3ccccc3c(=O)o2)c1,0,-,84
O=C(CCSc1nc2ccccc2s1)N/N=C/c1c(O)ccc2ccccc12,0,0,0
Cc1cc(C)n(-c2cccc(Cl)c2C#N)n1,-,0,0
CSCCC(NC(=O)C1CCC(C)CC1)C(=O)NCCN1CCC(C)CC1 (stereo unspecified),0,0,0
CC1(C)CC(=O)C/C(=N/NC(=O)c2ccc(-c3ccccc3)cc2)C1,0,0,0
COc1ccccc1CNC(=O)C1CC2Cn3c(nc4cc(Cl)c(Cl)cc43)C2N1C (stereo unspecified),0,-,-
NC(=S)Nc1nccc(-c2cccs2)n1,41,0,0
Cn1cnnc1SCC(=O)Nc1ccccc1Oc1ccccc1,0,0,0
Cc1ccc(-c2cc(C(F)F)n3ncc(C(=O)N4CCN5CCCC5C4)c3n2)cc1 (stereo unspecified),0,-,0
COC(=O)c1c(C)cc(O)c(C=O)c1O,0,-,-
COc1cccc(C(=O)Nc2cc(-c3cn4cccnc4n3)ccc2C)c1,0,0,0
C=CCc1cccc(CNc2nc3ccccc3n2CC)c1O,0,-,0
O=C(Nc1cccnc1)c1cccc(-c2cc3ccccc3oc2=O)c1,0,0,0
C=CCSc1nnc(NC(=O)c2cn(CC)c3nc(C)ccc3c2=O)s1,0,0,0
S=C(Nc1ccc(Cl)cc1Cl)NC1CCN(Cc2ccccc2)CC1,0,0,0
O=C1/C(=C/c2ccccc2)SC(=S)N1N1C(=O)C2CC2C1=O (stereo unspecified),0,0,0
OC(CN1C2=NCCN2c2ccccc21)c1ccccc1 (stereo unspecified),0,-,0
O=C(Cc1cccs1)Nc1ccon1,0,-,94
CCc1ccccc1NC(=O)N1C2CCCC1CC(NC(=O)C(C)(C)C)C2 (stereo unspecified),0,-,63
O=C(CCCN1C(=O)/C(=C/c2cccs2)SC1=S)NNC(=O)c1cccnc1,42,0,0
SMILES,Rad51 HR inh,Calb biofilm kill,S1P3 antag
Fc1ccc(CN2CCCCCCC2)cc1,0,-,-
COc1ccc(C(=O)N/N=C/c2ccccc2C(=O)O)cc1OC,41,0,0
CC(=O)Nc1ccc(NC(=O)c2ccc(Cl)nc2)cc1,42,0,0
COc1cc(NC(=O)Nc2ccc3c(c2)OCO3)cc(OC)c1OC,0,0,0
N#Cc1ccccc1Sc1ccccc1C(=O)N1CCOCC1,0,-,0
COc1cc([N+](=O)[O-])ccc1NC(=S)Nc1cc(C(=O)OC(C)C)cc(C(=O)OC(C)C)c1,0,0,0
O=C(Nc1cccc(S(=O)(=O)Nc2ccc(Cl)cc2)c1)c1ccc(Cl)nc1,0,0,0
CCc1cccc(C)c1N1C(=O)CC(C)(C)CC1=O,0,0,0
COC(=O)CCC(=O)OC1(C)C(=O)C2=CN(CC3CC3)C(c3ccc(OC)cc3)=CC2=C(Br)C1=O (stereo unspecified),0,0,-
O=C(Nc1ccc2c(c1)CCC2)c1ccc(Cl)nc1,0,0,0
O=C(Nc1ccc(N2CCCC2)cc1)C(c1ccccc1)c1ccccc1,0,-,-
CCOC(=O)C1CCCN(S(=O)(=O)c2ccc(OC)cc2)C1 (stereo unspecified),46,-,-
CCC(C(=O)Nc1ccc(C)cc1)c1ccccc1 (stereo unspecified),0,0,0
O=C(Nn1cnnc1)c1ccccc1CCc1ccccc1,0,-,64
Cc1nc(C(=O)NC(C)C)nn1-c1cc(Cl)cc(Cl)c1,0,0,0
CCOC(=O)C1CCCN(C(=O)c2cnn3c(C(F)F)cc(-c4ccc(C)cc4)nc23)C1 (stereo unspecified),0,-,76
CN(C)c1ccc(/C=C2\SC(=O)N(CC(O)Cn3c4ccccc4c4ccccc43)C2=O)cc1 (stereo unspecified),0,0,0
COc1ccc(OC)c(Nc2nc(NCCCN(C)C)nc(N)c2[N+](=O)[O-])c1,41,0,0
O=C(O)/C=C/c1cn(Cc2ccccc2)nc1-c1ccccc1,44,-,-
O=C(Nc1ccccc1NC(=O)c1ccco1)c1ccco1,0,-,69
CC1CCCCC1NC(=S)Nc1ccc(Cl)cc1Cl (stereo unspecified),41,0,0
CCOC(=O)N1CCN(c2c(-c3ccc(C(C)C)cc3)c(=O)c2=O)CC1,0,-,0
C[C@@H](C(=O)Nc1ccc2ccccc2c1)[C@H]1C[C@]1(C)[C@H](NC(=O)OCc1ccccc1)c1ccccc1,0,0,32
CN(C)c1cc(-c2ccc([N+](=O)[O-])cc2)oc(=O)c1Cl,0,0,0
C/C(=N\NC(=S)Nc1cc(S(=O)(=O)N2CCOCC2)ccc1Cl)c1ccccc1F,0,0,0
SMILES,Rad51 HR inh,Calb biofilm kill,S1P3 antag
NC(=O)c1sc2nccc(Nc3ccccc3)c2c1N,0,-,72
CC1CCC(N2CCNCC2)CC1 (stereo unspecified),0,0,0
CC1(C)CC(N=c2cc(-c3ccccc3)oc3ccc(Cl)cc23)CC(C)(C)N1,52.9,0,0
O=C(/C=C/c1ccc(Cl)c([N+](=O)[O-])c1)Nc1ccc(N2CCCC2)cc1,55,0,0
O=C(COc1ccc([N+](=O)[O-])cc1)Nc1ccc(CN2CCOCC2)cc1,0,0,0
C=CCN(CC=C)CCOc1cc(C)ccc1[N+](=O)[O-],42,0,0
C/C(=N\Nc1ccc([N+](=O)[O-])cc1)c1cccc(N)c1,0,-,-
CCNC(=O)c1ccc2c(c1)S(=O)(=O)c1ccccc1C2=O,0,-,85
COc1cc(NC(=S)Nc2ccc(N(C)C(C)=O)cc2)cc(OC)c1,0,0,0
O=C(CNc1n[nH]c(=O)[nH]c1=O)N/N=C/c1ccccc1,0,0,0
Cc1ccc(-c2cc3ncc(C#N)c(N)n3n2)cc1,0,0,0
COc1cc(C(=O)O)c2c(c1C)OC(=O)c1c(C)cc(O)c(C=O)c1O2,60.8,-,-
COc1ccccc1N1CCN(C2CCN(C(=O)COc3cccc(C)c3)CC2)CC1,0,0,0
CCC(CC)C(=O)Nc1cccc(-c2nc3ccccc3o2)c1,0,-,61
